From ChEMBL document CHEMBL4622973, “Discovery of Potent Small-Molecule SIRT6 Activators: Structure-Activity Relationship and Anti-Pancreatic Ductal Adenocarcinoma Activity” (J Med Chem, 2020)

Legend:
[1] = biological target: T1, NAD-dependent protein deacylase sirtuin-6 (Homo sapiens, UniProt Q8N6T7); assay: Activation of N-terminal his-tagged human SIRT6 expressed in Escherichia coli M15 [pREP4] assessed as increase in peptide demyristoylation at 20 uM incubated for 120 mins using Ac-EALPKK(Myr)-AMC substrate by FDL assay relative to control
T1 sequence (Q8N6T7 whole entry): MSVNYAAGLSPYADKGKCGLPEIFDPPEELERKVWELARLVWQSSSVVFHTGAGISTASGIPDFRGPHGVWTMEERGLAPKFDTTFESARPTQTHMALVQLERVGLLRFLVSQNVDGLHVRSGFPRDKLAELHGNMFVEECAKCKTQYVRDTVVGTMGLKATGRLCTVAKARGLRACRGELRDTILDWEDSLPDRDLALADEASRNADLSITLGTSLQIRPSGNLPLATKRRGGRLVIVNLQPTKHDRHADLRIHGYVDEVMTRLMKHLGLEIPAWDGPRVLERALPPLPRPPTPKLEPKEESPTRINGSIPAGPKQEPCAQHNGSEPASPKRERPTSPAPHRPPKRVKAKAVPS
Procedure, shortened: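 Demyristoylation: 1 µM recombinant SIRT6 preincubated with compound for 20 min at 37 °C in 50 mM Tris-HCl pH 8.0, BSA 1 mg/mL, 1 mM DTT, with 10 µM Ac-EALPKK(Myr)-AMC. Started with 1 mM NAD and run 120 min at 37 °C. Developed 120 min at 37 °C with 5 mg/mL trypsin/8 mM nicotinamide. Fluorescence read. Mean ± s.d., triplicate wells, three independent experiments.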

[2] = biological target: T1, NAD-dependent protein deacylase sirtuin-6; assay: Activation of N-terminal his-tagged human SIRT6 expressed in Escherichia coli M15 [pREP4] assessed as increase in peptide demyristoylation incubated for 120 mins using Ac-EALPKK(Myr)-AMC substrate by FDL assay relative to control
Procedure, shortened: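 Demyristoylation: 1 µM recombinant SIRT6 preincubated with compound for 20 min at 37 °C in 50 mM Tris-HCl pH 8.0, BSA 1 mg/mL, 1 mM DTT, with 10 µM Ac-EALPKK(Myr)-AMC. Fluorescence read. Mean ± s.d., triplicate wells, three independent experiments.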

Compound | Activity [1] | EC1.5 [2]
CCN(CC)c1ccc(NC(=O)c2cc(-c3ccc(OC)c(OC)c3)nc3ccccc23)cc1 | 83.3% | –
O=C(Nc1cc(C(F)(F)F)ccc1Cl)c1cc(-c2ccc3c(c2)OCO3)nc2ccccc12 | 228% | 14.9 µM
CCCNC(=O)c1cc(-c2ccc(OC)c(OC)c2)nc2ccccc12 | 99% | –
COc1cc(NC(=O)c2cc(-c3ccc(OC)c(OC)c3)nc3ccccc23)cc(OC)c1 | 103% | –
O=C(Nc1ccc(C(F)(F)F)cc1)c1cc(-c2cc3ccccc3o2)nc2ccccc12 | 335% | 5.17 µM
Cc1ccc(-c2cc(C(=O)Nc3cc(C(F)(F)F)ccc3Cl)c3ccccc3n2)c(C)c1 | 92.3% | –
CCOc1ccc(NC(=O)c2cc(-c3cc4ccccc4o3)nc3ccccc23)cc1 | 109% | –
O=C(Nc1cc(C(F)(F)F)ccc1Cl)c1cc(-c2cc3ccccc3o2)nc2ccccc12 | 762% | 0.85 µM
COc1ccc(-c2cc(C(=O)NC(c3ccccc3)c3ccccc3)c3ccccc3n2)cc1OC | 276% | 5.97 µM
O=C(Nc1ccc(Oc2ccccc2)cc1)c1cc(-c2cc3ccccc3o2)nc2ccccc12 | 118% | –
Cc1ccc(-c2cc(C(=O)Nc3cc(C(F)(F)F)ccc3Cl)c3ccccc3n2)s1 | 141% | –
O=C(Nc1cccc2ccccc12)c1cc(-c2cc3ccccc3o2)nc2ccccc12 | 119% | –
O=C(NCc1ccc(F)cc1)c1cc(-c2cc3ccccc3o2)nc2ccccc12 | 482% | 2.19 µM
COc1ccc(-c2cc(C(=O)Nc3sc(C)c(C)c3C#N)c3ccccc3n2)cc1OC | 95.1% | –
Cc1ccc(-c2cc(C(=O)Nc3cc(C(F)(F)F)ccc3Cl)c3ccccc3n2)cc1 | 109% | –
O=C(Nc1ccc(C(F)(F)F)cc1Cl)c1cc(-c2cc3ccccc3o2)nc2ccccc12 | 287% | 4.96 µM
O=C(Nc1cc(C(F)(F)F)ccc1Cl)c1cc(C2CCCCC2)nc2ccccc12 | 82.4% | –
O=C(Nc1cc(C(F)(F)F)ccc1Cl)c1cc(C2CCCC2)nc2ccccc12 | 76.4% | –
COc1ccc(-c2cc(C(=O)NC3CCCC3)c3ccccc3n2)cc1OC | 124% | –
COc1ccc(-c2cc(C(=O)Nc3cc(O)c(C(C)(C)C)cc3C(C)(C)C)c3ccccc3n2)cc1OC | 88.6% | –
O=C(Nc1cc(C(F)(F)F)ccc1Cl)c1cc(-c2cccnc2)nc2ccccc12 | 85.6% | –
Cc1ccc(-c2cc(C(=O)Nc3cc(C(F)(F)F)ccc3Cl)c3ccccc3n2)o1 | 184% | 18.6 µM
CCOC(=O)c1sc(NC(=O)c2cc(-c3ccc(OC)c(OC)c3)nc3ccccc23)nc1C | 90.3% | –

Compound | Activity [1] | EC1.5 [2]
COc1ccc(-c2cc(C(=O)Nc3c(C)cc(C)cc3C)c3ccccc3n2)cc1OC | 284% | 4.77 µM
O=C(Nc1cc(C(F)(F)F)ccc1Cl)c1cc(-c2cccs2)nc2ccccc12 | 130% | –
COC(=O)c1c(NC(=O)c2cc(-c3ccc(OC)c(OC)c3)nc3ccccc23)sc2c1CCCC2 | 95.2% | –
COC(=O)[C@H]1C2CCC(CC2)[C@@H]1NC(=O)c1cc(-c2ccc(OC)c(OC)c2)nc2ccccc12 | 128% | –
COc1cccc2cc(-c3cc(C(=O)Nc4cc(C(F)(F)F)ccc4Cl)c4ccccc4n3)oc12 | 321% | 5.96 µM
O=C(Nc1cc(C(F)(F)F)ccc1Cl)c1cc(-c2ccco2)nc2ccccc12 | 141% | –
O=C(Nc1ccc(Cl)c(Cl)c1)c1cc(-c2cc3ccccc3o2)nc2ccccc12 | 109% | –
COc1ccc(-c2cc(C(=O)Nc3cc(C(F)(F)F)ccc3Cl)c3ccccc3n2)cc1 | 163% | 20.7 µM
O=C(Nc1cc(C(F)(F)F)ccc1Cl)c1cc(-c2ccc3c(c2)OCCO3)nc2ccccc12 | 159% | 29.4 µM
COc1ccc(-c2cc(C(=O)N3CCN(C)CC3)c3ccccc3n2)cc1OC | 105% | –
COc1ccc(-c2cc(C(=O)Nc3nc4ccc(S(C)(=O)=O)cc4s3)c3ccccc3n2)cc1OC | 83.4% | –
O=C(Nc1cccc(Cl)c1Cl)c1cc(-c2cc3ccccc3o2)nc2ccccc12 | 163% | 20.7 µM
COc1ccc(-c2cc(C(=O)NC34CC5CC(CC(O)(C5)C3)C4)c3ccccc3n2)cc1OC | 86.1% | –
Cc1c(Cl)cccc1NC(=O)c1cc(-c2cc3ccccc3o2)nc2ccccc12 | 205% | 9.01 µM
Cc1cc(C)c(NC(=O)c2cc(-c3cc4ccccc4o3)nc3ccccc23)c(C)c1 | 315% | 3.71 µM
Cc1ccc(CNC(=O)c2cc(-c3cc4ccccc4o3)nc3ccccc23)cc1 | 208% | 14.5 µM
COC(=O)c1c(NC(=O)c2cc(-c3ccc(OC)c(OC)c3)nc3ccccc23)sc(C)c1C | 101% | –
COc1ccc(-c2cc(C(=O)Nc3ccc(F)c([N+](=O)[O-])c3)c3ccccc3n2)cc1OC | 96.9% | –
Cc1ccc(C)c(NC(=O)c2cc(-c3cc4ccccc4o3)nc3ccccc23)c1 | 349% | 3.47 µM
O=C(NCc1ccc(Cl)c(Cl)c1)c1cc(-c2cc3ccccc3o2)nc2ccccc12 | 314% | 5.91 µM
COC(=O)c1c(-c2ccc(C)cc2)csc1NC(=O)c1cc(-c2ccc(OC)c(OC)c2)nc2ccccc12 | 82.9% | –
COc1ccc(-c2cc(C(=O)Nc3cc(C(F)(F)F)ccc3Cl)c3ccccc3n2)cc1F | 91.2% | –

More lines, now with the values ahead:

Activity [1] | EC1.5 [2] | Compound
142% | – | COc1ccc(-c2cc(C(=O)Nc3ccc(C(F)(F)F)cc3)c3ccccc3n2)cc1OC
98.3% | – | COc1ccc(-c2cc(C(=O)Nc3ccc(C)cc3)c3ccccc3n2)cc1OC
105% | – | COc1ccc(-c2cc(C(=O)Nc3ccccc3Cl)c3ccccc3n2)cc1OC
139% | – | COc1ccc(-c2cc(C(=O)Nc3ccc4ccccc4c3)c3ccccc3n2)cc1OC
128% | – | COc1ccc(-c2cc(C(=O)Nc3ccccc3Br)c3ccccc3n2)cc1OC
131% | – | COc1ccc(-c2cc(C(=O)Nc3ccc(S(N)(=O)=O)cc3)c3ccccc3n2)cc1OC
313% | 5.61 µM | COc1ccc(-c2cc(C(=O)Nc3cc(C)ccc3C)c3ccccc3n2)cc1OC
91% | – | COc1ccc(-c2cc(C(=O)Nc3nc(-c4ccc(Cl)cc4)cs3)c3ccccc3n2)cc1OC
124% | – | COc1ccc(-c2cc(C(=O)Nc3ccc(C(C)(C)C)cc3)c3ccccc3n2)cc1OC
101% | – | COc1cc([N+](=O)[O-])ccc1NC(=O)c1cc(-c2ccc(OC)c(OC)c2)nc2ccccc12
181% | 7.53 µM | COc1ccc(-c2cc(C(=O)Nc3ccc(C(F)(F)F)cc3Cl)c3ccccc3n2)cc1OC
104% | – | COc1ccc(-c2cc(C(=O)Nc3cccc(Cl)c3)c3ccccc3n2)cc1OC
87.2% | – | COc1ccc(NC(=O)c2cc(-c3ccc(OC)c(OC)c3)nc3ccccc23)c([N+](=O)[O-])c1
142% | – | COc1ccc(-c2cc(C(=O)Nc3cccc(F)c3)c3ccccc3n2)cc1OC
95.2% | – | CCOc1ccccc1NC(=O)c1cc(-c2ccc(OC)c(OC)c2)nc2ccccc12
104% | – | COc1ccc(-c2cc(C(=O)Nc3ccc(F)cc3)c3ccccc3n2)cc1OC
199% | 19 µM | COc1ccc(-c2cc(C(=O)Nc3cccc(Cl)c3C)c3ccccc3n2)cc1OC
327% | 7.44 µM | COc1ccc(-c2cc(C(=O)Nc3cccc4ccccc34)c3ccccc3n2)cc1OC
98.2% | – | COc1ccc(-c2cc(C(=O)Nc3cc([N+](=O)[O-])ccc3Cl)c3ccccc3n2)cc1OC

Activity [1] | EC1.5 [2] | Compound
65.7% | – | COc1ccc(-c2cc(C(=O)Nc3ccc(F)cc3[N+](=O)[O-])c3ccccc3n2)cc1OC
118% | – | CCOC(=O)c1ccccc1NC(=O)c1cc(-c2ccc(OC)c(OC)c2)nc2ccccc12
239% | 6.47 µM | COc1ccc(-c2cc(C(=O)Nc3ccc(Oc4ccccc4)cc3)c3ccccc3n2)cc1OC
108% | – | COc1ccc(-c2cc(C(=O)Nc3ccc(F)c(Cl)c3)c3ccccc3n2)cc1OC
365% | 2.84 µM | COc1ccc(-c2cc(C(=O)Nc3cc(C(F)(F)F)ccc3Cl)c3ccccc3n2)cc1OC
168% | 19.5 µM | COc1ccc(-c2cc(C(=O)NCc3ccc(F)cc3)c3ccccc3n2)cc1OC
107% | – | COc1ccc(-c2cc(C(=O)NCc3ccccc3)c3ccccc3n2)cc1OC
117% | – | COc1ccc(-c2cc(C(=O)Nc3ccc(C)c(Cl)c3)c3ccccc3n2)cc1OC
260% | 8.14 µM | COc1ccc(-c2cc(C(=O)NCc3ccc(Cl)c(Cl)c3)c3ccccc3n2)cc1OC
95.5% | – | COc1ccc(-c2cc(C(=O)Nc3cc(S(N)(=O)=O)ccc3C)c3ccccc3n2)cc1OC
225% | 7.78 µM | COc1ccc(-c2cc(C(=O)NCc3ccc(C)cc3)c3ccccc3n2)cc1OC
101% | – | COc1ccc(-c2cc(C(=O)Nc3ccc(F)c(F)c3)c3ccccc3n2)cc1OC
115% | – | COc1cccc(NC(=O)c2cc(-c3ccc(OC)c(OC)c3)nc3ccccc23)c1
92.4% | – | COc1ccc(-c2cc(C(=O)Nc3ccccc3F)c3ccccc3n2)cc1OC
166% | 10.3 µM | CCOc1ccc(NC(=O)c2cc(-c3ccc(OC)c(OC)c3)nc3ccccc23)cc1
98.7% | – | COc1ccc(-c2cc(C(=O)Nc3ccc(Cl)cc3)c3ccccc3n2)cc1OC
224% | 5.97 µM | COc1ccc(-c2cc(C(=O)Nc3cccc(Cl)c3Cl)c3ccccc3n2)cc1OC
131% | – | COc1ccc(-c2cc(C(=O)Nc3cc(C(C)C)ccc3C)c3ccccc3n2)cc1OC
